Measured values from different studies.

For COc1ccc2c(c1)c(=O)c(C(=O)NN)cn2Cc1ccccc1, the EC50 was greater than 4 µM (Trypanosoma brucei; parasite growth; resazurin; 72 h).
The MIC of Cl.N[C@H]1CCN(c2cc(C(=O)NCC(=O)O)ccc2NC(=O)c2cc(Br)c(Br)[nH]2)C1 is reported as greater than 32 µg/mL (Enterococcus faecium; microbial growth; broth dilution; ATCC35667).
N=C(N)c1ccc(OCCCCCOc2ccc(C(=N)N)cc2)cc1 gave an EC50 of 0.016 µM (Trypanosoma brucei; parasite growth; SYBR Green).
CC(C)(C)OC(=O)N[C@@H]1CCN(c2cc(C(=O)NCC(=O)O)ccc2NC(=O)c2cc(Br)c(Br)[nH]2)C1 has an MIC of greater than 32 µg/mL (Enterococcus faecium; microbial growth; broth dilution; ATCC35667).
For Cc1ccc(Cn2cc(C(=O)N/N=C/c3ccc([N+](=O)[O-])o3)c(=O)c3cc(Cl)ccc32)cc1, the EC50 was 0.42 µM (Trypanosoma brucei; parasite growth; resazurin; 72 h).
For Cc1[nH]c(C(=O)Nc2ccc(C(=O)NCC(=O)O)cc2N2CC[C@H](NC(=O)OC(C)(C)C)C2)c(Cl)c1Cl, the MIC was greater than 32 µg/mL (Enterococcus faecium; microbial growth; broth dilution; ATCC35667).
The EC50 of Cc1cc(C)c(C#N)c(SCc2ccccc2)n1 is reported as greater than 64 µM (Trypanosoma brucei; parasite growth; resazurin; RHODESIENSE).
Cc1ccc(Cn2cc(C(=O)NN)c(=O)c3cc(Oc4ccccc4)ccc32)cc1 has an EC50 of 0.46 µM (Trypanosoma brucei; parasite growth; resazurin; 72 h).
Cc1cc(C)c(C#N)c(SCC(=O)c2ccc(F)cc2)n1 has an EC50 of 42.6 µM (Trypanosoma brucei; parasite growth; resazurin).
Cc1ccc(Cn2cc(C(=O)N/N=C/c3ccc([N+](=O)[O-])o3)c(=O)c3cc(Cl)c(Cl)cc32)cc1 gave an EC50 of 1.02 µM (Trypanosoma brucei; parasite growth; resazurin; 72 h).
The EC50 of COc1ccc(C(=O)CSc2[nH]c(=O)cc(C(F)(F)F)c2C#N)cc1 is reported as 30.8 µM (Trypanosoma brucei; parasite growth; resazurin).
COc1cc(NC(=O)c2ccc(C(F)(F)F)cc2C(F)(F)F)ccc1S(N)(=O)=O gave an IC50 of greater than 100 µM (Trypanosoma brucei; parasite growth; MTS).
Cc1cc(C)c(C(N)=O)c(SCC(=O)c2ccc(Cl)cc2Cl)n1 gave an EC50 of greater than 64 µM (Trypanosoma brucei; parasite growth; resazurin).
For Cc1ccc(Cn2cc(C(=O)N/N=C/c3ccc([N+](=O)[O-])o3)c(=O)c3cc([N+](=O)[O-])ccc32)cc1, the EC50 was greater than 4 µM (Trypanosoma brucei; parasite growth; resazurin; 72 h).
Cl.O=C(O)CNC(=O)c1ccc(NC(=O)c2cc(Br)c(Br)[nH]2)c(N2CCNCC2)c1 has an MIC of greater than 32 µg/mL (Enterococcus faecium; microbial growth; broth dilution; ATCC35667).
Cc1cc(C)c(C#N)c(SCC(=O)c2ccc(Cl)cc2)n1 has an EC50 of 30.2 µM (Trypanosoma brucei; parasite growth; resazurin; RHODESIENSE).
